Calls of active or inactive are those of the source. No cut-off for these calls is given here.

The test system of test [1] is NCI-H1975. In words: Induction of apoptosis in human NCI-H1975 at 0.25 uM by acridine orange staining-based fluorescence assay. Type of test: functional, cell-based. In a few lines: (§1)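 H1975 cells stained with acridine orange after treatment, alongside an untreated control group. Cell and chromatin morphology assessed by fluorescence imaging.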
For test [2], the system named is NCI-H1975. As to the kind of experiment: Induction of apoptosis in human NCI-H1975 assessed as induction of cell structure destruction at 0.25 uM by H33342 staining-based inverted fluorescence microscopic analysis. Type of test: functional. The essentials: (§2)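 H1975 cells stained with Hoechst 33342 after treatment, alongside an untreated control. Nuclear blue fluorescence, dye uptake, chromatin condensation and cell structure viewed under an inverted fluorescence microscope.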

Test [3] has as its system A549. As to the kind of experiment: Cell cycle arrest in human A549 cells assessed as accumulation of cells at S phase at 1.80 uM after 24 hrs by propidium iodide staining-based flow cytometric analysis (reference value: 32.13%). Type of test: functional. The essentials:
(§3)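 A549 cells seeded at 1×10^5 per well, grown 24 h, then treated 24 h with vehicle (0.1% DMSO) or compound at several concentrations. Cells fixed in ice-cold 70% ethanol at 4 °C for 12 h, washed in PBS, treated with 1 mg/mL RNase for 30 min at 37 °C, stained with propidium iodide 30 min in the dark. DNA content measured by flow cytometry.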

In test [4] the test system is A549. In words: Cell cycle arrest in human A549 cells assessed as accumulation of cells at G2/M phase at 0.36 uM after 24 hrs by propidium iodide staining-based flow cytometric analysis (reference value: 2.65%). Type of test: functional. The essentials: as §3
In test [5] the test system is NCI-H1975. In words: Induction of apoptosis in human NCI-H1975 assessed as induction of chromatin shrinkage at 0.25 uM by acridine orange staining-based fluorescence assay. It is filed as functional, cell-based. The essentials: as §1
The subject of test [6] is NCI-H1975. In words: Induction of apoptosis in human NCI-H1975 assessed as induction of membrane damage at 0.25 uM by H33342 staining-based inverted fluorescence microscopic analysis. It is filed as functional, cell-based. The essentials:
as §2

The subject of test [7] is A549. In words: Cell cycle arrest in human A549 cells assessed as accumulation at G2/M phase after 24 hrs by propidium iodide staining-based flow cytometric analysis. It is filed as functional. The essentials: as §3
Test [8] addresses Epidermal growth factor receptor (Homo sapiens, UniProt P00533). As to the kind of experiment: Inhibition of wild-type EGFR (unknown origin) using substrate-biotin by ELISA-based mobility shift assay.
Test [9] concerns A549. In words: Cell cycle arrest in human A549 cells assessed as accumulation of cells at S phase at 0.72 uM after 24 hrs by propidium iodide staining-based flow cytometric analysis (reference value: 32.13%). Type of test: functional. The essentials: as §3
The species named for the next test is Homo sapiens. As to the kind of experiment: Selectivity ratio of IC50 for wild-type EGFR (unknown origin) to IC50 for EGFR T790M/L858R double mutant (unknown origin).
The subject of another test is HepG2. As to the kind of experiment: Antiproliferative activity against human HepG2 cells after 72 hrs by MTT assay. It is filed as functional, cell-based. The following applies: HepG2, 72 h. The essentials: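 MTT assay; cells grown as monolayers in DMEM or RPMI1640 with 10% FBS at 37 °C, 5% CO2 for 24 h, then compound added for 72 h. Each compound tested three times per line; IC50 from averaged determinations.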

Test [10] has as its system NCI-H1975. As to the kind of experiment: Induction of apoptosis in human NCI-H1975 assessed as formation of cells with sharp edge at 0.25 uM by acridine orange staining-based fluorescence assay. It is filed as functional, cell-based. The essentials:
as §1

Test [11] deals with A549. In words: Cell cycle arrest in human A549 cells assessed as accumulation of cells at G0/G1 phase at 0.36 uM after 24 hrs by propidium iodide staining-based flow cytometric analysis (reference value: 65.22%). It is filed as functional. The essentials:
as §3

For test [12], the target named is Epidermal growth factor receptor (Homo sapiens, UniProt P00533, L858R/T790M). In words: Inhibition of EGFR T790M/L858R double mutant (unknown origin) using substrate-biotin by ELISA-based mobility shift assay.
Sequence of Epidermal growth factor receptor (Homo sapiens, UniProt P00533, L858R/T790M) (P00533 25-1210 T790M/L858R limits assumed): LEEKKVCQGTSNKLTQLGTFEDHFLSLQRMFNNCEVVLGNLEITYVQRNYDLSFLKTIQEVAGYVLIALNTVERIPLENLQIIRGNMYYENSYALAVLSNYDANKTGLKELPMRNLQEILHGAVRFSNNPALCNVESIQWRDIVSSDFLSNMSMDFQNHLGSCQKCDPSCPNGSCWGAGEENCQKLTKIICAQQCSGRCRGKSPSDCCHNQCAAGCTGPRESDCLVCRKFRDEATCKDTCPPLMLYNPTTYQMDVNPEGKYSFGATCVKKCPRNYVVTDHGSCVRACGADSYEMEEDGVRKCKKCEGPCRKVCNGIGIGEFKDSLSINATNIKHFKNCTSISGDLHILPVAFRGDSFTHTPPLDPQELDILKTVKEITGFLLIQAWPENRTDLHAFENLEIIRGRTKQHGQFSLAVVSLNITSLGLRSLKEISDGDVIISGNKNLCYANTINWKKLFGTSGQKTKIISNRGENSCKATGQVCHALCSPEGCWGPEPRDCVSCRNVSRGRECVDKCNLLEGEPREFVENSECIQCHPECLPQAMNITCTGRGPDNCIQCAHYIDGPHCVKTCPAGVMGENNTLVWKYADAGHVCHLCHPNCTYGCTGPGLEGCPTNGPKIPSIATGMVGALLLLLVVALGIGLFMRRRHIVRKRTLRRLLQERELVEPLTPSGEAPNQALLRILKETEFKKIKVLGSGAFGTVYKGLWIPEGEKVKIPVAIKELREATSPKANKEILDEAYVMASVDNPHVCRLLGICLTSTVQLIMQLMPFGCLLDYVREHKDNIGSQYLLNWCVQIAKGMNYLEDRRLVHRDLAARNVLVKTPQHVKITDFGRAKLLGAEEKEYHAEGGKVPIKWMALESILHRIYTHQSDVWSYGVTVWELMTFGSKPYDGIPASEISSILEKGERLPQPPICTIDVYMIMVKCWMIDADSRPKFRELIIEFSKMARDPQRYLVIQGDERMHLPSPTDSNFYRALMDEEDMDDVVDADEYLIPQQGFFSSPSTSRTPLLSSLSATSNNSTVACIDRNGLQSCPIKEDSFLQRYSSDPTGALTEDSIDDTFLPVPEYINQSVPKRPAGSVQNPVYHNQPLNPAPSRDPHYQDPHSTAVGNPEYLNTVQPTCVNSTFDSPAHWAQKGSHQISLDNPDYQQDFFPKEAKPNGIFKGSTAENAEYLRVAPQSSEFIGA
Test [13] relates to A549. In words: Cell cycle arrest in human A549 cells assessed as accumulation of cells at G2/M phase at 1.80 uM after 24 hrs by propidium iodide staining-based flow cytometric analysis (reference value: 2.65%). It is filed as functional. The essentials:
as §3

The subject of test [14] is A549. In words: Cell cycle arrest in human A549 cells assessed as accumulation of cells at G0/G1 phase at 0.72 uM after 24 hrs by propidium iodide staining-based flow cytometric analysis (reference value: 65.22%). It is filed as functional. The essentials:
as §3

The test system of test [15] is NCI-H1975. In words: Induction of apoptosis in human NCI-H1975 assessed as induction of chromatin shrinkage at 0.25 uM by H33342 staining-based inverted fluorescence microscopic analysis. Type of test: functional, cell-based. The essentials: as §2
For test [16], the system named is A549. In words: Cell cycle arrest in human A549 cells assessed as accumulation of cells at G2/M phase at 0.72 uM after 24 hrs by propidium iodide staining-based flow cytometric analysis (reference value: 2.65%). Type of test: functional. In a few lines: as §3
Test [17] has as its system A549. As to the kind of experiment: Antiproliferative activity against human A549 cells after 72 hrs by MTT assay. The following applies: A549, 72 h. Type of test: functional, cell-based. The essentials: (§4)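 MTT assay; cells grown as monolayers in DMEM or RPMI1640 with 10% FBS at 37 °C, 5% CO2 for 24 h, then compound added for 72 h. MTT at 5 μg/mL for 4 h at 37 °C, formazan dissolved in DMSO, absorbance read at 492 nm with 630 nm reference. Each compound tested three times per line; IC50 from averaged determinations.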

Test [18] relates to NCI-H1975. In words: Antiproliferative activity against human NCI-H1975 cells after 72 hrs by MTT assay. It is filed as functional, cell-based. The following applies: NCI-H1975, 72 h. In a few lines: as §4
Test [19] has as its system A549. In words: Cell cycle arrest in human A549 cells assessed as accumulation of cells at S phase at 0.36 uM after 24 hrs by propidium iodide staining-based flow cytometric analysis (reference value: 32.13%). It is filed as functional. In a few lines:
as §3

Test [20] relates to A549. In words: Cell cycle arrest in human A549 cells assessed as accumulation of cells at G0/G1 phase at 1.80 uM after 24 hrs by propidium iodide staining-based flow cytometric analysis (reference value: 65.22%). Type of test: functional. The essentials:
as §3

Sequence of Epidermal growth factor receptor (Homo sapiens, UniProt P00533) (P00533 whole entry): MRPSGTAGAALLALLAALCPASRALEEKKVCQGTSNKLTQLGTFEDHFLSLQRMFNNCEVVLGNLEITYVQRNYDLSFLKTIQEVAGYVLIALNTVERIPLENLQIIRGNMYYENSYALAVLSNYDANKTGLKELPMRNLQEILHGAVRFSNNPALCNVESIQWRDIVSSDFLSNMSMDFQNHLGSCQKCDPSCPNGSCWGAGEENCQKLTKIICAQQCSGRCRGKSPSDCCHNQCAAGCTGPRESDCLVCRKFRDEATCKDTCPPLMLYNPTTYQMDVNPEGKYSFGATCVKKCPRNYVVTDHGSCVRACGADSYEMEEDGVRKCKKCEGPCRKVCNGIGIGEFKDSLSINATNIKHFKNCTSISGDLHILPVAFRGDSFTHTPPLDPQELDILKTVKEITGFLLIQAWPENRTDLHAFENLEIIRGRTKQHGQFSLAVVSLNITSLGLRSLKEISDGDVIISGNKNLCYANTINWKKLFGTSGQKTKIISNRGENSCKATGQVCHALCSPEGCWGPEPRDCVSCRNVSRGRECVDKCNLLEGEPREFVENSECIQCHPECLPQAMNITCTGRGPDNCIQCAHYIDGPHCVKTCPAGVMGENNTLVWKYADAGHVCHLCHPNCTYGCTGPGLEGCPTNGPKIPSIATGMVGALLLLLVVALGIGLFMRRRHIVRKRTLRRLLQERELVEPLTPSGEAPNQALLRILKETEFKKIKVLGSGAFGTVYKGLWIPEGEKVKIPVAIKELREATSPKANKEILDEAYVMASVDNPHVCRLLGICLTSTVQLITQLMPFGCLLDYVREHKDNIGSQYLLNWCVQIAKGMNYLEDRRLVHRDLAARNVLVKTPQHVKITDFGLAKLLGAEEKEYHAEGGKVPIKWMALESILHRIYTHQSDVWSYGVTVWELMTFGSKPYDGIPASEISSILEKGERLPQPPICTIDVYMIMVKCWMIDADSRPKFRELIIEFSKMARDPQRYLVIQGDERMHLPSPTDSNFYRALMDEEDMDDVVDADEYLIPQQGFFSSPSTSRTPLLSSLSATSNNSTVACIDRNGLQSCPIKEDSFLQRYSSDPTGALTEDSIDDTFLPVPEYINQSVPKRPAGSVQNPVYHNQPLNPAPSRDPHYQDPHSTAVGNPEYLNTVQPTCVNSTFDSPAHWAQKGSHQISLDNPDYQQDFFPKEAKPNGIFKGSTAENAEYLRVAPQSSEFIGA

On to `CCC/C=C\C(=O)Nc1cc(Nc2nc(C)cc(-c3cn(C)c4ccccc34)n2)c(OC)cc1N(C)CCN(C)C`, for which the outcome in the test with NCI-H1975 [1], in the test on NCI-H1975 [2], in the test on NCI-H1975 [5], in the test with NCI-H1975 [6], in the test on NCI-H1975 [10] and in the test with NCI-H1975 [15] was Active. Moreover, the Activity is 38.24% in the test on A549 [3]; 6.07% in the test with A549 [4]; “Dose-dependent effect” in the test with A549 [7]; 39.81% with A549 [9]; 56.78% with A549 [11]; 22.24% with A549 [13]. The Activity was found to be 44.91% in the test with A549 [14], 15.28% in the test with A549 [16], 37.15% in the test with A549 [19] and 39.55% in the test on A549 [20]. Further, the IC50 in [8] is 1.53 µM; in the test with HepG2, 0.365 µM; in test [12], 0.008 µM; in the test on A549 [17], 0.329 µM; in the test with NCI-H1975 [18], 0.254 µM. Besides, in the test filed under Homo sapiens, the Ratio IC50 amounted to 191.
With `CCC/C=C\C(=O)Nc1cc(Nc2ncc(C#N)c(-c3cn(C)c4ccc(F)cc34)n2)c(OC)cc1N(C)CCN(C)C`, the IC50 in [8] is 1.06 µM; in the test with HepG2 it was 2.01 µM; in test [12], 0.201 µM; in the test with A549 [17] it was 0.741 µM; in the test with NCI-H1975 [18] it was 2.42 µM. Besides, the Ratio IC50 in the test filed under Homo sapiens stood at 5.3.
Turning to `C=C(Cl)C(=O)Nc1cc(Nc2ncc(C#N)c(-c3cn(C)c4ccccc34)n2)c(OC)cc1N(C)CCN(C)C`, the IC50 came out at 0.137 µM in [8]; 0.115 µM with HepG2; 0.02 µM in test [12]; 0.133 µM in the test on A549 [17]; 1.62 µM with NCI-H1975 [18]. Moreover, the Ratio IC50 in the test listed under Homo sapiens is 6.9.
`C=CC(=O)Nc1cc(Nc2nc(C)cc(-c3cn(C)c4ccccc34)n2)c(OC)cc1N(C)CCN(C)C`: the IC50 in test [8] is 1.34 µM; with HepG2, 12.6 µM; in [12] it was 0.093 µM; with A549 [17], 2.91 µM; in the test with NCI-H1975 [18], 4.81 µM. Besides, the Ratio IC50 in the test listed under Homo sapiens was found to be 14.5.
On to `CCC/C=C\C(=O)Nc1cc(Nc2nccc(-c3cn(C)c4ccccc34)n2)c(OC)cc1N(C)CCN(C)C`, for which the IC50 in [8] came out at 1.5 µM; in the test with HepG2, 0.431 µM; in test [12], 0.203 µM; in the test on A549 [17] it was 0.808 µM; with NCI-H1975 [18], 1.22 µM. The Ratio IC50 in the test listed under Homo sapiens is 7.4.
Consider `COc1cc(N(C)CCN(C)C)c(NC(=O)/C=C\C(C)C)cc1Nc1ncc(C#N)c(-c2cn(C)c3ccccc23)n1`, for which the IC50 turned out to be 0.985 µM in [8]; 1.81 µM with HepG2; 0.219 µM in [12]; 1.1 µM in the test on A549 [17]; 1.11 µM in the test on NCI-H1975 [18]. In addition, the Ratio IC50 in the test listed under Homo sapiens came to 4.5.
For the molecule `C=C(Cl)C(=O)Nc1cc(Nc2nc(C)cc(-c3cn(C)c4ccccc34)n2)c(OC)cc1N(C)CCN(C)C`, the IC50 in [8] was determined as 0.083 µM; with HepG2 it was 3.64 µM; in [12], 0.01 µM; in the test with A549 [17], 1.73 µM; in the test with NCI-H1975 [18], 2.23 µM. Moreover, the Ratio IC50 in the test listed under Homo sapiens came to 8.3.
As to `C=C(Cl)C(=O)Nc1cc(Nc2nccc(-c3cn(C)c4ccccc34)n2)c(OC)cc1N(C)CCN(C)C`, the 50% inhibitory concentration (IC50) came to 0.257 µM in [8]; 1.39 µM in the test with HepG2; 0.033 µM in test [12]; 7.52 µM with A549 [17]; 1.29 µM in the test with NCI-H1975 [18]. Moreover, in the test filed under Homo sapiens, the Ratio IC50 was determined as 7.8.

The values above are taken from ChEMBL document CHEMBL4411272, “Design, synthesis and biological evaluation of AZD9291 derivatives as selective and potent EGFRL858R/T790M inhibitors” (Eur J Med Chem, 2019).
